Experimental data reported in ChEMBL document CHEMBL1141092, “Synthesis of malarial plasmepsin inhibitors and prediction of binding modes by molecular dynamics simulations” (J Med Chem, 2005).
pKi: −log10 of the molar value.

Tests used:
Plasmepsin II = Plasmepsin II (Plasmodium falciparum, UniProt P46925); test: Inhibition constant against plasmepsin-2 of Plasmodium falciparum 10 min using 3 uM of DABCYL-Glu-Arg-Nle-Phe-Le u-Ser-Phe-Pro-EDANS as substrate
Outline: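 Pro-Plm II at 3 nM is self-activated by 40 min preincubation at room temperature in 100 mM sodium acetate pH 4.5, 10% glycerol, 0.01% Tween 20. Inhibitor in DMSO (1% final) is added before 3 µM FRET substrate, and the linear fluorescence increase is read over 10 min. IC50 is fitted to a competitive Langmuir isotherm and converted to Ki via IC50/(1+[S]/Km).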

Plasmepsin I = Plasmepsin I (Plasmodium falciparum, UniProt P39898); test: Inhibition constant against plasmepsin-1 of Plasmodium falciparum, 10 min using 3 uM of DABCYL-Glu-Arg-Nle-Phe-Le u-Ser-Phe-Pro-EDANS as substrate
Outline: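 Recombinant Plm I, amount set to match Plm II catalytic activity, in 100 mM sodium acetate pH 4.5 with 10% glycerol and 0.01% Tween 20. DMSO inhibitor dilutions (1% final DMSO) are added, then 3 µM FRET substrate. Fluorescence rise is followed over a linear 10 min. IC50 comes from a Langmuir fit assuming competitive inhibition, and Ki = IC50/(1+[S]/Km), with Km from Michaelis–Menten.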

Cathepsin D = Cathepsin D (Homo sapiens, UniProt P07339); test: Inhibition constant against pro-cathepsin D (50 ng/mL) of human liver upon incubation at pH 4.5 for 10 min using DABCYL-Glu-Arg-Nle-Phe-Le u-Ser-Phe-Pro-EDANS as substrate
Outline: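 Human liver pro-Cat D at 50 ng/mL is activated for 20 min at 37 °C in 100 mM sodium acetate pH 4.5, 10% glycerol, 0.01% Tween 20. Inhibitor in DMSO (1% final) precedes 3 µM FRET substrate, and the fluorescence increase is followed over a linear 10 min. IC50 is from a competitive Langmuir fit, and Ki = IC50/(1+[S]/Km), with Km from Michaelis–Menten.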

Plasmepsin IV = Plasmepsin IV (Plasmodium falciparum 3D7, UniProt Q8IM16); test: Inhibition constant against plasmepsin-4 of Plasmodium falciparum
Sequence of Plasmepsin IV (Q8IM16 whole entry): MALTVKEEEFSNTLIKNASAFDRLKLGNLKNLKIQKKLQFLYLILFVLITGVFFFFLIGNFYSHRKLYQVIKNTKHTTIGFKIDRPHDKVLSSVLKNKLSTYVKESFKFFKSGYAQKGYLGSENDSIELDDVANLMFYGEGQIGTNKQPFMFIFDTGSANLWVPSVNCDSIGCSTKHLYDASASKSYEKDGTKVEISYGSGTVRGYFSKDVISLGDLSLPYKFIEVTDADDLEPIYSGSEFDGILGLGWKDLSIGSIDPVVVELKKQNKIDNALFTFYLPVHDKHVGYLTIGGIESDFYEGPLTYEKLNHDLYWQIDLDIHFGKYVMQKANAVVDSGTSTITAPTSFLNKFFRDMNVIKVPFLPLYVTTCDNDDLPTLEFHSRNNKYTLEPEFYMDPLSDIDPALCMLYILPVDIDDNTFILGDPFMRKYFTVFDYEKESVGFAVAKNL

Sequence of Plasmepsin II (P46925 whole entry): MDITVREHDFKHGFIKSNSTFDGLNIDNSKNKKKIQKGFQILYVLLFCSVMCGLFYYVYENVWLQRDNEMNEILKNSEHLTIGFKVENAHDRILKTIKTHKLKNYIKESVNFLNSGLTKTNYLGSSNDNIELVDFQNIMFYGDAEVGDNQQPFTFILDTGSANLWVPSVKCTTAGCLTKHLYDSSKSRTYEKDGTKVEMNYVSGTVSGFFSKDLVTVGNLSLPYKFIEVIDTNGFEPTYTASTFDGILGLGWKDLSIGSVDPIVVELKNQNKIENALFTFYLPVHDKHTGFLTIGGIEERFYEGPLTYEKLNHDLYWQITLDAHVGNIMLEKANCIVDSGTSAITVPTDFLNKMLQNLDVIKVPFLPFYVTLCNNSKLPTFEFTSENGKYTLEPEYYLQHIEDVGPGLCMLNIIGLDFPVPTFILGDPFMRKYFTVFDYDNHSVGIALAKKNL
Sequence of Plasmepsin I (P39898 whole entry): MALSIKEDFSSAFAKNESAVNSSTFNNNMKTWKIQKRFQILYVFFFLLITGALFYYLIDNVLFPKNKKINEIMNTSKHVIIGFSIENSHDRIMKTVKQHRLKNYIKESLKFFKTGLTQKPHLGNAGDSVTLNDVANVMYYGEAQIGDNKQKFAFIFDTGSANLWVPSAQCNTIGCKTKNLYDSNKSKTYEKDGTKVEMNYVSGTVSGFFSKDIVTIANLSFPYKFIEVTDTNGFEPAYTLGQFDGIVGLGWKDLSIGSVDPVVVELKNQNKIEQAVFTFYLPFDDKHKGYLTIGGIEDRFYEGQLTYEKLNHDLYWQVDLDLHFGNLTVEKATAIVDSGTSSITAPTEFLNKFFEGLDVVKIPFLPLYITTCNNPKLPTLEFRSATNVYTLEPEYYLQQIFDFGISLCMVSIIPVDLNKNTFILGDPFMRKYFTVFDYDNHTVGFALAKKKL
Sequence of Cathepsin D (P07339 65-162 limits assumed): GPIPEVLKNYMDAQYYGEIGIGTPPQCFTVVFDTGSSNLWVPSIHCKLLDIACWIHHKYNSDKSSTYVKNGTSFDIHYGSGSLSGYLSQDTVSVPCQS
Sequence of Cathepsin D (P07339 169-412 limits assumed): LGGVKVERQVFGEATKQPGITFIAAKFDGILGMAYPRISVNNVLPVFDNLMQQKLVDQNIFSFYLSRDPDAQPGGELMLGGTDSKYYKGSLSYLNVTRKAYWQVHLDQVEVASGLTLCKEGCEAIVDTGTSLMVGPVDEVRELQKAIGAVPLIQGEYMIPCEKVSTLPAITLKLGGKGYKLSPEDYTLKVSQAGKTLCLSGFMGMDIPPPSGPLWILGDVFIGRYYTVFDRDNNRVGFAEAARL

SMILES	pKi (Plasmepsin II)	pKi (Plasmepsin I)	pKi (Cathepsin D)	pKi (Plasmepsin IV)
O=C(CCc1c[nH]c2ccccc12)NNC(=O)[C@H](OC/C=C/Br)[C@H](O)[C@@H](O)[C@@H](OC/C=C/Br)C(=O)N[C@H]1c2ccccc2C[C@H]1O	8.22	7.72	< 5.22	
O=C(CCc1ccccc1)NNC(=O)[C@H](OC/C=C/c1ccc2c(c1)OCO2)[C@H](O)[C@@H](O)[C@@H](OC/C=C/c1ccc2c(c1)OCO2)C(=O)N[C@H]1c2ccccc2C[C@H]1O	7.96	8.22	6.10	
O=C(CCc1ccccc1)NNC(=O)[C@H](OC/C=C/Br)[C@H](O)[C@@H](O)[C@@H](OC/C=C/Br)C(=O)N[C@H]1c2ccccc2C[C@H]1O	8.15	8.05	< 5.22	
O=C(Cc1ccccc1)NNC(=O)[C@H](OC/C=C/Br)[C@H](O)[C@@H](O)[C@@H](OC/C=C/Br)C(=O)N[C@H]1c2ccccc2C[C@H]1O	7.85	7.51	< 5.22	
CC(C)(C)c1ccc(C(=O)NNC(=O)[C@H](OC/C=C/Br)[C@H](O)[C@@H](O)[C@@H](OC/C=C/Br)C(=O)NNC(=O)c2ccc(C(C)(C)C)cc2)cc1	5.82	5.74	5.52	6.32
O=C(N[C@H]1c2ccccc2C[C@H]1O)[C@H](OC/C=C/Br)[C@H](O)[C@@H](O)[C@@H](OC/C=C/Br)c1nnc(CCCc2ccccc2)o1	5.64	5.80	< 5.22	
Cc1nnc([C@H](OC/C=C/Br)[C@H](O)[C@@H](O)[C@@H](OC/C=C/Br)C(=O)N[C@H]2c3ccccc3C[C@H]2O)o1	< 5.30	< 5.52	< 5.22	
O=C(NNC(=O)[C@H](OC/C=C/Br)[C@H](O)[C@@H](O)[C@@H](OC/C=C/Br)C(=O)N[C@H]1c2ccccc2C[C@H]1O)c1ccccc1	6.77	6.58	< 5.22	
CC(=O)c1ccc(/C=C/CO[C@@H](C(=O)NNC(=O)CCc2ccccc2)[C@H](O)[C@@H](O)[C@@H](OC/C=C/c2ccc(C(C)=O)cc2)C(=O)N[C@H]2c3ccccc3C[C@H]2O)cc1	6.84	7.42	5.92	
Cc1n[nH]c([C@H](OC/C=C/Br)[C@H](O)[C@@H](O)[C@@H](OC/C=C/Br)C(=O)N[C@H]2c3ccccc3C[C@H]2O)n1	< 5.30	< 5.52	< 5.22	
C=CCO[C@@H](C(=O)NNC(=O)CCc1ccccc1)[C@H](O)[C@@H](O)[C@@H](OCC=C)C(=O)N[C@H]1c2ccccc2C[C@H]1O	6.79	6.91	< 5.22	
CC(=O)NNC(=O)[C@H](OC/C=C/Br)[C@H](O)[C@@H](O)[C@@H](OC/C=C/Br)C(=O)NNC(C)=O	< 5.30	< 5.52	< 5.22	
CC(=O)NNC(=O)[C@H](OC/C=C/Br)[C@H](O)[C@@H](O)[C@@H](OC/C=C/Br)C(=O)N[C@H]1c2ccccc2C[C@H]1O	6.44	6.16	< 5.22	
O=C(N[C@H]1c2ccccc2C[C@H]1O)[C@H](OC/C=C/Br)[C@H](O)[C@@H](O)[C@@H](OC/C=C/Br)c1nnc(Cc2ccccc2)o1	5.68	< 5.52	< 5.22	
CC(C)(C)c1ccc(C(=O)NNC(=O)[C@H](OC/C=C/Br)[C@H](O)[C@@H](O)[C@@H](OC/C=C/Br)C(=O)N[C@H]2c3ccccc3C[C@H]2O)cc1	6.85	6.70	< 5.22	
O=C(N[C@H]1c2ccccc2C[C@H]1O)[C@H](OC/C=C/Br)[C@H](O)[C@@H](O)[C@@H](OC/C=C/Br)c1nnc(-c2ccccc2)o1	5.47	< 5.52	< 5.22	
CC(C)(C)c1ccc(-c2nnc([C@H](OC/C=C/Br)[C@H](O)[C@@H](O)[C@@H](OC/C=C/Br)C(=O)N[C@H]3c4ccccc4C[C@H]3O)o2)cc1	< 5.30	< 5.52	< 5.22	
O=C(CCN1CCOCC1)NNC(=O)[C@H](OC/C=C/Br)[C@H](O)[C@@H](O)[C@@H](OC/C=C/Br)C(=O)N[C@H]1c2ccccc2C[C@H]1O	5.89	5.70	< 5.22	
Cc1nnc([C@H](OC/C=C/Br)[C@H](O)[C@@H](O)[C@@H](OC/C=C/Br)c2nnc(C)o2)o1	< 5.30	< 5.52	< 5.22	
CC(C)(C)c1ccc(-c2nnc([C@H](OC/C=C/Br)[C@H](O)[C@@H](O)[C@@H](OC/C=C/Br)c3nnc(-c4ccc(C(C)(C)C)cc4)o3)o2)cc1	< 5.30	< 5.52	< 5.22	7.46
C=CCO[C@@H](C(=O)N[C@H]1c2ccccc2C[C@H]1O)[C@H](O)[C@@H](O)[C@@H](OCC=C)C(=O)N[C@H]1c2ccccc2C[C@H]1O				< 5.30
O=C(CCCc1ccccc1)NNC(=O)[C@H](OC/C=C/Br)[C@H](O)[C@@H](O)[C@@H](OC/C=C/Br)C(=O)N[C@H]1c2ccccc2C[C@H]1O	8.00	7.96	< 5.22	
O=C(N[C@H]1c2ccccc2C[C@H]1O)[C@H](OC/C=C/Br)[C@H](O)[C@@H](O)[C@@H](OC/C=C/Br)c1nnc(CCc2ccccc2)o1	5.54	< 5.52	< 5.22	
CN1CCN(CCC(=O)NNC(=O)[C@H](OC/C=C/Br)[C@H](O)[C@@H](O)[C@@H](OC/C=C/Br)C(=O)N[C@H]2c3ccccc3C[C@H]2O)CC1	6.23	5.96	< 5.22	
